Laboratory results from ChEMBL document CHEMBL3616366, “Design, synthesis and biological activity of new amides derived from 3-methyl-3-phenyl-2,5-dioxo-pyrrolidin-1-yl-acetic acid” (Eur J Med Chem, 2015).
The source made the active and inactive calls.

How the values were obtained:
Mus musculus [1] = assay: Anticonvulsant activity in ip dosed albino CD-1 mouse assessed as protection against 6 Hz current-induced seizure measured after 0.5 hrs; type: functional; conditions: CD-1, ip, read-out: MED
How it was run: (§1)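 6-Hz psychomotor test: corneal stimulation 32 mA, 0.2 ms monopolar rectangular pulses at 6 Hz for 3 s, mice restrained then released to observation cage. Protected if normal exploratory behaviour resumes within 10 s. Doses 30, 100, 300 mg/kg i.p.; read at 0.5 and 2 h; minimum active dose.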

[2] = Protective index, ratio of TD50 for neurotoxicity in ip dosed albino CD-1 mouse to ED50 for anticonvulsant activity in ip dosed maximal electoshock-induced seizure albino CD-1 mouse model; type: toxicity, organism-based; conditions: in vivo, read-out: Ratio TD50/ED50
How it was run: (§2)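 Protective index computed as TD50 (rotarod) divided by ED50 (MES or scPTZ), both from probit analysis on groups of six i.p.-dosed mice.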

Mus musculus [3] = assay: Anticonvulsant activity in ip dosed albino CD-1 mouse assessed as protection against subcutaneous pentylenetetrazole-induced seizure measured as time to peak effect; type: functional
How it was run: (§3)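 Quantitative work at time of peak effect previously estimated in screening; groups of six mice given various i.p. doses until ≥3 points within 10–90% seizure protection (MES or scPTZ) or minimal motor impairment on rotarod (10 rpm, failure to hold ≥1 min).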

Mus musculus [4] = assay: Anticonvulsant activity in albino CD-1 mouse assessed as protection against subcutaneous pentylenetetrazole-induced seizure at 30 to 300 mg/kg, ip measured after 2.0 hrs; type: functional
How it was run: (§4)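 Male CD-1 mice given compound i.p. (0.5% methylcellulose suspension) at 30, 100, 300 mg/kg, four per group; pentylenetetrazole 85 mg/kg s.c. at 0.5 or 2 h. Absence of clonic convulsions (≥5 s) over 30 min observation counts as protection. Minimum active dose reported.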

Mus musculus [5] = assay: Neurotoxicity in albino CD-1 mouse assessed as motor performance by measuring time spent in chimney at 104.11 mg/kg, ip administered 2.0 hrs prior to chimney test (reference value: 6.29 +/- 2.48 sec); type: toxicity, organism-based; conditions: in vivo
Mus musculus [6] = assay: Neurotoxicity in albino CD-1 mouse assessed as motor impairment at 30 to 300 mg/kg mg/kg, ip measured after 0.5 hrs by rotarod test; type: toxicity, organism-based; conditions: in vivo
How it was run: (§5)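 Rotarod in male CD-1 mice at 0.5 and 2 h after i.p. 30, 100 or 300 mg/kg (methylcellulose suspension); motor impairment = inability to keep balance on rod turning at 10 rpm for at least 1 min. Minimum neurotoxic dose reported.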

[7] = Neurotoxicity in ip dosed albino CD-1 mouse assessed as motor impairment by rotarod test; type: toxicity, organism-based; conditions: in vivo; how it was run: as §3
Mus musculus [8] = assay: Anticonvulsant activity in albino CD-1 mouse assessed as protection against maximal electroshock-induced seizure at 30 to 300 mg/kg, ip measured after 0.5 hrs; type: functional; conditions: CD-1, ip, read-out: MED
How it was run: (§6)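 Male CD-1 mice (16–26 g), compound suspended in 0.5% methylcellulose/water, i.p. at 30, 100, 300 mg/kg; four mice per group, each used once. Electroconvulsion by electrical stimulus 0.2 s at 50 Hz; protection scored at 0.5 and 2 h. Value is minimum dose showing activity.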

Mus musculus [9] = assay: Anticonvulsant activity in albino CD-1 mouse assessed as protection against maximal electroshock-induced seizure at 30 to 300 mg/kg, ip measured after 2.0 hrs; type: functional; conditions: for minimal effective dose: CD-1, ip, read-out: MED; how it was run: as §6
Mus musculus [10] = assay: Antinociceptive activity in albino CD-1 mouse assessed as reduction in licking and biting time during phase 2 at 104.11 mg/kg, ip administered 2.0 hrs prior to formalin challenge measured between 20.0 to 25.0 mins relative to control; type: functional; design: scale not given: the % may be the effect or the level left
Mus musculus [11] = assay: Anticonvulsant activity in ip dosed albino CD-1 mouse assessed as protection against 6 Hz current-induced seizure measured after 2.0 hrs; type: functional; how it was run: as §1
Mus musculus [12] = assay: Antinociceptive activity in albino CD-1 mouse assessed as reduction in licking and biting time during phase 2 at 104.11 mg/kg, ip administered 2.0 hrs prior to formalin challenge measured between 15.0 to 20.0 mins relative to control; type: functional; design: scale not given: the % may be the effect or the level left
Mus musculus [13] = assay: Anticonvulsant activity in ip dosed albino CD-1 mouse assessed as protection against maximal electroshock-induced seizure; type: functional; conditions: CD-1, ip; how it was run: as §3
Mus musculus [14] = assay: Neurotoxicity in albino CD-1 mouse assessed as motor impairment at 30 to 300 mg/kg mg/kg, ip measured after 2 hrs by rotarod test; type: toxicity, organism-based; conditions: in vivo; how it was run: as §5
Mus musculus [15] = assay: Anticonvulsant activity in ip dosed albino CD-1 mouse assessed as protection against maximal electroshock-induced seizure measured as time to peak effect; type: functional; how it was run: as §3
Mus musculus [16] = assay: Antinociceptive activity in albino CD-1 mouse assessed as reduction in licking and biting time during phase 1 at 104.11 mg/kg, ip administered 2.0 hrs prior to formalin challenge relative to control; type: functional; design: scale not given: the % may be the effect or the level left
Mus musculus [17] = assay: Antinociceptive activity in albino CD-1 mouse assessed as reduction in licking and biting time during phase 2 at 104.11 mg/kg, ip administered 2.0 hrs prior to formalin challenge measured between 15.0 to 30.0 mins relative to control; type: functional; design: scale not given: the % may be the effect or the level left
Mus musculus [18] = assay: Anticonvulsant activity in albino CD-1 mouse assessed as protection against subcutaneous pentylenetetrazole-induced seizure at 30 to 300 mg/kg, ip measured after 0.5 hrs; type: functional; how it was run: as §4
Salmonella typhimurium [19] = assay: Antimutagenic activity in Salmonella typhimurium TA100 assessed as inhibition of nitroquinoline-N-oxide-induced revertant colonies by Ames test; type: functional, Salmonella enterica subsp. enterica serovar Typhimurium
How it was run: (§7)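 Revertants induced by 4-nitroquinoline-N-oxide (final 40 ng/ml) with versus without test compound; TA100 at 37 °C, V. harveyi strains at 30 °C in BOSS medium. Three independent repetitions; inhibition % = 100 − (R1/R2 × 100); 25–40% moderate, ≥40% strong.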

Rattus norvegicus = species: Rattus norvegicus; assay: Displacement of [3H]BTX from voltage-sensitive sodium channel site2 in rat cerebral cortex at 100 uM measured after 60.0 mins by scintillation counting; type: tissue-based
Mus musculus [20] = assay: Antinociceptive activity in albino CD-1 mouse assessed as reduction in licking and biting time during phase 2 at 97.51 mg/kg, ip administered 30 mins prior to formalin challenge measured between 25.0 to 30.0 mins relative to control; type: functional; design: scale not given: the % may be the effect or the level left
Mus musculus [21] = assay: Antinociceptive activity in albino CD-1 mouse assessed as reduction in licking and biting time during phase 2 at 97.51 mg/kg, ip administered 30 mins prior to formalin challenge measured between 15.0 to 20.0 mins relative to control; type: functional; design: scale not given: the % may be the effect or the level left
Mus musculus [22] = assay: Antinociceptive activity in albino CD-1 mouse assessed as reduction in licking and biting time during phase 1 at 97.51 mg/kg, ip administered 30 mins prior to formalin challenge relative to control; type: functional; design: scale not given: the % may be the effect or the level left
Vibrio harveyi [23] = assay: Mutagenic activity in Vibrio harveyi BB7XM assessed as mutagenicity index at 40 ng/ml; type: organism-based; conditions: in vivo
How it was run: (§8)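 Ames TA100 liquid pre-incubation (minimal medium, 37 °C) and V. harveyi assay (BOSS medium, 30 °C); test at 40 ng/ml, triplicate. Mutagenic index = induced revertants / spontaneous revertants (DMSO control); M.I. ≥2 considered mutagenic.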

Mus musculus [24] = assay: Neurotoxicity in albino CD-1 mouse assessed as motor performance by measuring time spent in chimney at 97.51 mg/kg, ip administered 30 mins prior to chimney test (reference value: 6.29 +/- 2.48 sec); type: toxicity, organism-based; conditions: in vivo
Mus musculus [25] = assay: Antinociceptive activity in albino CD-1 mouse assessed as reduction in licking and biting time during phase 2 at 97.51 mg/kg, ip administered 30 mins prior to formalin challenge measured between 15.0 to 30.0 mins relative to control; type: functional; design: scale not given: the % may be the effect or the level left
Salmonella typhimurium [26] = assay: Mutagenic activity in Salmonella typhimurium TA100 assessed as mutagenicity index at 40 ng/ml by Ames test; type: toxicity, organism-based; conditions: salmonella enterica subsp. enterica serovar typhimurium; how it was run: as §8
Vibrio harveyi [27] = assay: Antimutagenic activity in Vibrio harveyi BB7 assessed as inhibition of nitroquinoline-N-oxide-induced revertant colonies; type: functional; how it was run: as §7
Vibrio harveyi [28] = assay: Mutagenic activity in Vibrio harveyi BB7 assessed as mutagenicity index at 40 ng/ml; type: organism-based; conditions: in vivo; how it was run: as §8
Mus musculus [29] = assay: Antinociceptive activity in albino CD-1 mouse assessed as reduction in licking and biting time during phase 2 at 97.51 mg/kg, ip administered 30 mins prior to formalin challenge measured between 20.0 to 25.0 mins relative to control; type: functional; design: scale not given: the % may be the effect or the level left
Vibrio harveyi [30] = assay: Antimutagenic activity in Vibrio harveyi BB7XM assessed as inhibition of nitroquinoline-N-oxide-induced revertant colonies; type: functional; how it was run: as §7
Mus musculus [31] = assay: Anticonvulsant activity in ip dosed albino CD-1 mouse assessed as protection against subcutaneous pentylenetetrazole-induced seizure; type: functional; how it was run: as §3
Mus musculus [32] = assay: Antinociceptive activity in albino CD-1 mouse assessed as reduction in licking and biting time during phase 2 at 114.68 mg/kg, ip administered 30 mins prior to formalin challenge measured between 15.0 to 20.0 mins relative to control; type: functional; design: scale not given: the % may be the effect or the level left
Mus musculus [33] = assay: Antinociceptive activity in albino CD-1 mouse assessed as reduction in licking and biting time during phase 2 at 114.68 mg/kg, ip administered 30 mins prior to formalin challenge measured between 25.0 to 30.0 mins relative to control; type: functional; design: scale not given: the % may be the effect or the level left
Mus musculus [34] = assay: Neurotoxicity in albino CD-1 mouse assessed as motor performance by measuring time spent in chimney at 114.68 mg/kg, ip administered 30 mins prior to chimney test (reference value: 6.29 +/- 2.48 sec); type: toxicity, organism-based; conditions: in vivo
Mus musculus [35] = assay: Antinociceptive activity in albino CD-1 mouse assessed as reduction in licking and biting time during phase 2 at 114.68 mg/kg, ip administered 30 mins prior to formalin challenge measured between 15.0 to 30.0 mins relative to control; type: functional; design: scale not given: the % may be the effect or the level left
Mus musculus [36] = assay: Antinociceptive activity in albino CD-1 mouse assessed as reduction in licking and biting time during phase 1 at 114.68 mg/kg, ip administered 30 mins prior to formalin challenge relative to control; type: functional; design: scale not given: the % may be the effect or the level left
[37] = Protective index, ratio of TD50 for neurotoxicity in ip dosed albino CD-1 mouse to ED50 for anticonvulsant activity in ip dosed subcutaneous pentylenetetrazole-induced seizure albino CD-1 mouse model; type: toxicity, organism-based; conditions: in vivo, read-out: Ratio TD50/ED50; how it was run: as §2

Row | SMILES | minimal effective dose (Mus musculus [1]) [mg/kg] | selectivity ratio [2] | Time (Mus musculus [3]) [h] | MED (Mus musculus [4]) | MTC (Mus musculus [6]) [mg/kg] | TD50 [7] [mg/kg] | minimal effective dose (Mus musculus [8]) [mg/kg] | minimal effective dose (Mus musculus [9]) [mg/kg] | ED50 (Mus musculus [13]) [mg/kg] | MTC (Mus musculus [14]) [mg/kg] | Time (Mus musculus [15]) [h] | MED (Mus musculus [18]) | inhibition (Rattus norvegicus) [%] | also measured
1 | CC1(c2ccccc2)CC(=O)N(CC(=O)N2CCN(c3ccc(F)cc3)CC2)C1=O (stereo not drawn) | 300 | 2.37 | 2 | inactive | 300 | 248 | 100 | 100 | 104 | 300 | 2 | inactive |  | Time (Mus musculus [5]): 6.14 s; Activity (Mus musculus [10]): 95%; minimal effective dose (Mus musculus [11]; CD-1, ip, read-out: MED): 300 mg/kg; Activity (Mus musculus [12]): 95%; Activity (Mus musculus [16]): 60%; Activity (Mus musculus [17]): 82.3%
2 | COc1ccccc1N1CCN(C(=O)CN2C(=O)CC(C)(c3ccccc3)C2=O)CC1 (stereo not drawn) | 100 | 2.46 | 0.5 | inactive | 300 | 240 | 100 | 300 | 97.5 | 300 | 0.5 | inactive | 44.6 | inhibition (INH) (Salmonella typhimurium [19]): 42%; Activity (Mus musculus [20]): 98%; Activity (Mus musculus [21]): 100%; Activity (Mus musculus [22]): 85.5%; Activity_index (Vibrio harveyi [23]): 0.9; Time (Mus musculus [24]): 8.43 s; MED (Mus musculus [11]): inactive; Activity (Mus musculus [25]): 99.3%; Activity_index (Salmonella typhimurium [26]): 0.6; inhibition (INH) (Vibrio harveyi [27]): 45%; Activity_index (Vibrio harveyi [28]): 1.2; Activity (Mus musculus [29]): 100%; inhibition (INH) (Vibrio harveyi [30]): 51%
3 | CC1(c2ccccc2)CC(=O)N(CC(=O)N2CCN(c3ccccc3F)CC2)C1=O (stereo not drawn) |  | 2.64 | 0.5 |  | 300 | 302 | 100 |  | 115 | 300 | 0.5 |  | 56.1 | ED50 (Mus musculus [31]): 97.1 mg/kg; Activity (Mus musculus [32]): 98%; Activity (Mus musculus [33]): 81%; Time (Mus musculus [34]): 6.5 s; Activity (Mus musculus [35]): 87.1%; minimal effective dose (Mus musculus [4]; CD-1, 2 h, read-out: MED): 300 mg/kg; MED (Mus musculus [9]): inactive; Activity (Mus musculus [36]): 73.3%; selectivity ratio [37]: 3.11; minimal effective dose (Mus musculus [18]; CD-1, 0.5 h, read-out: MED): 100 mg/kg
